# Data taken from publication PMC9401513 (Clinical Cancer Research, 2021).
# Legend:
# [1] = test system: advanced NSCLC; experiment: Objective tumor response by RECIST v1.1, NSCLC; assay type: in vivo, human
# Procedure, shortened: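 Investigators assessed tumor response by RECIST v1.1 every 6 weeks (every-3-weeks cohorts) or every 8 weeks (every-2-weeks cohorts). CR and PR in expansion cohorts were confirmed by repeat assessment at least 4 weeks later, and ORR was calculated. NSCLC patients were preselected for moderate-to-high tumor PTK7 by IHC. Later TNBC patients were preselected for moderately high-to-high PTK7. Ovarian cancer patients were platinum-resistant and not preselected.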
# [2] = test system: patients with advanced solid tumors; experiment: Adverse events graded by NCI-CTCAE v4.03 in phase I patients; assay type: in vivo, human; conditions: for Number of AEs (TRAEs) / Pts discontinued due to AEs (TRAEs) / Pts with AEs (TRAEs) / Pts with G3/G4 AEs (TRAEs) / Pts with SAEs (TRAEs) / Pts with dose reduction and temporary discontinuation due to AEs (TRAEs) / Pts with dose reduction due to AEs (TRAEs) / Pts with temporary discontinuation due to AEs (TRAEs): all cycles
# Procedure, shortened: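 Test compound was given by IV infusion over about 60 min every 3 weeks in sequential dose-escalation cohorts to adults with advanced solid tumors (ECOG 0–1). Adverse events were graded by NCI-CTCAE v4.03 over all cycles and tabulated as treatment-related by dose level. G-CSF was permitted after cycle 1. Antiemetics and corticosteroids were given at the physician's discretion.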
# [3] = every 2 weeks, N = 6, (95% CI), NR, not reached
# [4] = every 3 weeks, N = 25, (95% CI)
# [5] = 0.2 mg/kg every 3 weeks, 2 evaluable pts
# [6] = 0.5 mg/kg every 3 weeks, 2 evaluable pts
# [7] = 1.25 mg/kg every 3 weeks, 2 evaluable pts
# [8] = 2.1 mg/kg every 3 weeks, 4 evaluable pts
# [9] = 2.8 mg/kg every 3 weeks, 96 evaluable pts
# [10] = 3.7 mg/kg every 3 weeks, 6 evaluable pts
molecule,measurement,setting,value
"cofetuzumab pelidotin (conjugate, chains of the INN, looked up, auristatin-0101 payload, vc linker) VH: QVQLVQSGPEVKKPGASVKVSCKASGYTFTDYAVHWVRQAPGKRLEWIGVISTYNDYTYNNQDFKGRVTMTRDTSASTAYMELSRLRSEDTAVYYCARGNSYFYALDYWGQGTSVTVSS VL: EIVLTQSPATLSLSPGERATLSCRASESVDSYGKSFMHWYQQKPGQAPRLLIYRASNLESGIPARFSGSGSGTDFTLTISSLEPEDFAVYYCQQSNEDPWTFGGGTKLEIK",PRs (number),[1]; 2.8 mg/kg every 3 weeks,4
same,PRs (number),[1]; 3.2 mg/kg every 2 weeks,2
same,overall objective response rate,"[1]; both regimens, n = 31",19%
same,CR,"[1]; every 2 weeks, N = 6",0 N
same,PR,"[1]; every 2 weeks, N = 6",2 N
same,ORR,"[1]; every 2 weeks, N = 6, (95% CI)",33 (4–78) %
same,mDOR,[1]; [3],NR (3.7–NR)
same,mPFS,[1]; [3],2.7 (1.0–NR) mo
same,CR,"[1]; every 3 weeks, N = 25",0 N
same,PR,"[1]; every 3 weeks, N = 25",4 N
same,ORR,[1]; [4],16 (5–36) %
same,mDOR,[1]; [4],5.7 (1.5–9.9) mo
same,mPFS,[1]; [4],2.9 (1.4–6.1) mo
same,Number of AEs (TRAEs),[2]; [5],1 n (%)
same,Pts discontinued due to AEs (TRAEs),[2]; [5],0 n (%)
same,Pts with AEs (TRAEs),[2]; [5],1 (50.0) n (%)
same,Pts with G3/G4 AEs (TRAEs),[2]; [5],1 (50.0) n (%)
same,Pts with SAEs (TRAEs),[2]; [5],0 n (%)
same,Pts with dose reduction and temporary discontinuation due to AEs (TRAEs),[2]; [5],0 n (%)
same,Pts with dose reduction due to AEs (TRAEs),[2]; [5],0 n (%)
same,Pts with temporary discontinuation due to AEs (TRAEs),[2]; [5],0 n (%)
same,Number of AEs (TRAEs),[2]; [6],1 n (%)
same,Pts discontinued due to AEs (TRAEs),[2]; [6],0 n (%)
same,Pts with AEs (TRAEs),[2]; [6],1 (50.0) n (%)
same,Pts with G3/G4 AEs (TRAEs),[2]; [6],0 n (%)
same,Pts with SAEs (TRAEs),[2]; [6],0 n (%)
same,Pts with dose reduction and temporary discontinuation due to AEs (TRAEs),[2]; [6],0 n (%)
same,Pts with dose reduction due to AEs (TRAEs),[2]; [6],0 n (%)
same,Pts with temporary discontinuation due to AEs (TRAEs),[2]; [6],0 n (%)
same,Number of AEs (TRAEs),[2]; [7],6 n (%)
same,Pts discontinued due to AEs (TRAEs),[2]; [7],0 n (%)
same,Pts with AEs (TRAEs),[2]; [7],1 (50.0) n (%)
same,Pts with G3/G4 AEs (TRAEs),[2]; [7],0 n (%)
same,Pts with SAEs (TRAEs),[2]; [7],0 n (%)
same,Pts with dose reduction and temporary discontinuation due to AEs (TRAEs),[2]; [7],0 n (%)
same,Pts with dose reduction due to AEs (TRAEs),[2]; [7],0 n (%)
same,Pts with temporary discontinuation due to AEs (TRAEs),[2]; [7],0 n (%)
same,Number of AEs (TRAEs),[2]; [8],28 n (%)
same,Pts discontinued due to AEs (TRAEs),[2]; [8],1 (25.0) n (%)
same,Pts with AEs (TRAEs),[2]; [8],4 (100.0) n (%)
same,Pts with G3/G4 AEs (TRAEs),[2]; [8],0 n (%)
same,Pts with SAEs (TRAEs),[2]; [8],1 (25.0) n (%)
same,Pts with dose reduction and temporary discontinuation due to AEs (TRAEs),[2]; [8],0 n (%)
same,Pts with dose reduction due to AEs (TRAEs),[2]; [8],0 n (%)
same,Pts with temporary discontinuation due to AEs (TRAEs),[2]; [8],0 n (%)
same,Number of AEs (TRAEs),[2]; [9],475 n (%)
same,Pts discontinued due to AEs (TRAEs),[2]; [9],2 (2.1) n (%)
same,Pts with AEs (TRAEs),[2]; [9],84 (87.5) n (%)
same,Pts with G3/G4 AEs (TRAEs),[2]; [9],40 (41.7) n (%)
same,Pts with SAEs (TRAEs),[2]; [9],9 (9.4) n (%)
same,Pts with dose reduction and temporary discontinuation due to AEs (TRAEs),[2]; [9],3 (3.1) n (%)
same,Pts with dose reduction due to AEs (TRAEs),[2]; [9],7 (7.3) n (%)
same,Pts with temporary discontinuation due to AEs (TRAEs),[2]; [9],16 (16.7) n (%)
same,Number of AEs (TRAEs),[2]; [10],27 n (%)
same,Pts discontinued due to AEs (TRAEs),[2]; [10],0 n (%)
same,Pts with AEs (TRAEs),[2]; [10],5 (83.3) n (%)
same,Pts with G3/G4 AEs (TRAEs),[2]; [10],3 (50.0) n (%)
same,Pts with SAEs (TRAEs),[2]; [10],0 n (%)
same,Pts with dose reduction and temporary discontinuation due to AEs (TRAEs),[2]; [10],1 (16.7) n (%)
same,Pts with dose reduction due to AEs (TRAEs),[2]; [10],0 n (%)
same,Pts with temporary discontinuation due to AEs (TRAEs),[2]; [10],0 n (%)
same,"patients reporting headache after infusion on cycle 1, day 1 or 2","[2]; all patients, every 3 weeks and every 2 weeks cohorts",29 patients
same,grade 1–2 peripheral sensory neuropathy,"[2]; every 2 weeks, N = 25",20%
same,grade 3 peripheral sensory neuropathy,"[2]; every 2 weeks, N = 25",8%
same,patients discontinued because of a TRAE,"[2]; every 2 weeks, N = 25",4%
same,patients with dose reduction,"[2]; every 2 weeks, N = 25",16%
same,patients with grade ≥ 3 all-cause AEs,"[2]; every 2 weeks, N = 25",72%
same,temporary discontinuations due to TRAEs,"[2]; every 2 weeks, N = 25",44%
same,treatment-related grade 3–4 neutropenia,"[2]; every 2 weeks, N = 25",24%
same,patients died on study,"[2]; every 2 weeks, N = 25, disease progression",16%
same,deaths because of a treatment-related AE,[2]; every 3 weeks and every 2 weeks,None of the patients died because of a treatment-related AE
same,"treatment-emergent, all-cause AEs",[2]; every 3 weeks or every 2 weeks,all patients
same,treatment-related grade 5 AEs,[2]; every 3 weeks regimen,^aNo treatment-related grade 5 AEs were observed with the every 3 weeks regimen.
same,febrile neutropenia,"[2]; every 3 weeks, N = 112",2.7%
same,grade ≥ 3 treatment-related neutropenia,"[2]; every 3 weeks, N = 112",25%
same,patients discontinued because of a TRAE,"[2]; every 3 weeks, N = 112",2.7%
same,patients with dose reduction,"[2]; every 3 weeks, N = 112",6.3%
same,patients with grade ≥ 3 all-cause AEs,"[2]; every 3 weeks, N = 112",79.4%
